Results of several laboratories.
Each line is one published result; the experiments were not run side by side.
Cell line: A549
Observed: cell growth or viability

Cn1c(=O)c(NN=C2C(=O)Nc3ccc(F)cc32)nc2ccccc21
inhibition (30 µM): 53.2%

CC(C)c1ccc(/C=C2\SC(=S)N(CC(=O)Nc3ccccc3)C2=O)cc1
inhibition (MTT; 10 µM): 22.5%

CCN(CC)CCNC(=O)c1c(C)[nH]c(/C=C2\C(=O)Nc3ccc(F)cc32)c1C
inhibition (30 µM): 85.7%

COc1ccc(CCNCC(O)COc2cccc(C)c2)cc1OC (stereo not shown)
viability (CCK-8; 100 µM; 72 h): < 50%

CN1C[C@H](C(=O)N[C@]2(C)O[C@@]3(O)[C@@H]4CCCN4C(=O)[C@H](Cc4ccccc4)N3C2=O)C[C@@H]2c3cccc4[nH]cc(c34)C[C@H]21
EC50 (MTT; 72 h): 43 µM

COC(C)(C)CCC[C@](C)(O)[C@H]1CC[C@]2(C)[C@@H]1[C@H](O)C[C@@H]1[C@@]3(C)CC[C@H](O)C(C)(C)[C@@H]3CC[C@]12C
IC20 (MTT; 72 h): 0.66 µM

O=C(CN1C(=O)/C(=C/c2ccc(Cl)cc2Cl)SC1=S)Nc1ccccc1
inhibition (MTT; 10 µM): 4.43%

C[C@]12CC[C@@H]3c4ccc(O)cc4CC[C@H]3[C@@H]1CC[C@@H]2O
EC90 (ATP luminescence; 72 h): 56.1 µM

CS(=O)(=O)CCNCc1ccc(-c2ccc3ncnc(Nc4ccc(OCc5cccc(F)c5)c(Cl)c4)c3c2)o1
EC50 (MTT; 72 h): 67 µM

COc1cccc(NC(=O)CN2C(=O)/C(=C/C3CC3)SC2=S)c1
inhibition (MTT; 10 µM): 17.2%

COc1cccc2c1C(=O)c1c(O)c3c(c(O)c1C2=O)C[C@@](O)(C(=O)CO)C[C@@H]3O[C@H]1C[C@H](N)[C@H](O)[C@H](C)O1
GI50 (SRB; 48 h): < 10 µg/mL

O=C(/C=C/c1ccc2c(ccn2S(=O)(=O)c2ccccc2)c1)NO
GI50 (SRB; 48 h): 1 µM

COc1ccccc1OCCNCC(O)COc1cccc2[nH]c3ccccc3c12 (stereo not shown)
viability (CCK-8; 100 µM; 72 h): < 50%

O=C(CN1C(=O)/C(=C/c2ccccn2)SC1=S)Nc1ccccc1
inhibition (MTT; 10 µM): 32.6%

COc1ccc2c(c1)C(=NNc1nc(-c3ccc(OC)c(OC)c3)nc3ccccc13)C(=O)N2
inhibition (30 µM): 17%

CC(C)=CCC[C@](C)(O)[C@H]1CC[C@]2(C)[C@@H]1[C@H](O)C[C@@H]1[C@@]3(C)CC[C@H](O[C@@H]4O[C@H](CO)[C@@H](O)[C@H](O)[C@H]4O[C@@H]4O[C@H](CO)[C@@H](O)[C@H](O)[C@H]4O)C(C)(C)[C@@H]3CC[C@]12C
IC80 (MTT; 72 h): > 100 µM

Cn1c(=O)c(NN=C2C(=O)Nc3ccc(Cl)cc32)nc2ccccc21
inhibition (30 µM): 27.1%

COc1cccc(NC(=O)CN2C(=O)/C(=C/c3ccccc3)SC2=S)c1
inhibition (MTT; 10 µM): 26.3%

CNS(=O)(=O)Nc1nccc(Cc2c(C)c3ccc(Oc4ncccn4)cc3oc2=O)c1F
GI50 (CCK-8): 5.07 µM
